Many of the other results were omitted from the sample, so hits are more common in it than they were.
Jurkat NFkB inh = inhibitors of induced NF-kB luciferase reporter, primary screen, TCR NF-kB activation inhibitor project, cell-based, luminescence, uHTS. AID 435003, 2010. 330,000 compounds, 0.53% hits. inhibition, % at 4 µM. Jurkat, PMA/ionomycin-induced NF-kB luciferase reporter; in the data active = inhibition above about 50%
CHOP UPR activ = activators of apoptotic CHOP UPR arm, primary screen, cell-based, CHO-CHOP luciferase reporter, luminescence, uHTS; UPR activation; percent of tunicamycin response over DMSO baseline; activation, % at 10 µM; 330,000 compounds, 0.34% hits; AID 449763, 2010;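 active = at 10 µM dose, activation of 40% or more, normalized to positive control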
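Test system: CHO CHOP reporter cells. Input: 500 CHO-CHOP cells per well. Medium: F12 with 10% FBS. Technique: luciferase luminescence. Measure: percent activation relative to tunicamycin control. Dosing: 10 µM compound, 0.5% DMSO. Timing: 16-18 h cell attachment, then 6 h compound exposure, 37 °C.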
CHOP inh = inhibitors of CHOP promoter induction, primary screen, cell-based, unfolded protein response, luciferase reporter | CHO-K1 CHOP-promoter luciferase, tunicamycin-induced, 15-18 h | inhibition, % at 10 µM | 220,000 compounds, 3.8% hits;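 active = compounds that reduced the stress-induced luciferase reporter signal by more than about 70% of percent inhibition, limit read from the data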
XBP1 UPR activ = activators of adaptive XBP1 UPR arm, primary screen, cell-based, CHO-XBP1 luciferase reporter, luminescence, uHTS | AID 463104, 2010 | 330,000 compounds, 0.33% hits | IRE1-XBP1 UPR activation; percent of tunicamycin response, DMSO as zero | activation, % at 20 µM;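 active = versus positive control, 20 µM dose yields 30% or more activation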
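Material – CHO cell line with stable XBP1 luciferase reporter · Buffer or medium – F12 plus 10% FBS · Compound – single point, 20 µM final compound, 1% DMSO · Schedule – 16-18 h cell attachment at 37 °C, then 6 h compound exposure · Signal – Steady-Glo luminescence read · Benchmarks – high control tunicamycin 10 µg/mL final, low control DMSO vehicle only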
697 NFkB inh = inhibitors of PMA/ionomycin-induced NF-kB reporter, 697 cells, primary screen, B-cell NF-kB inhibitor project, cell-based, luminescence, uHTS; 697 B-cell NF-kB luciferase reporter, 16 h; inhibition, % at 4 µM; 330,000 compounds, 0.33% hits; AID 435022, 2010; in the data active = inhibition above about 35%
A number is an active result.

What do the screens show for `Cc1cc(C)cc(NC(=O)CN2CCN(c3ccccc3)CC2)c1`?
Jurkat NFkB inh: inactive; CHOP UPR activ: inactive; XBP1 UPR activ: inactive; 697 NFkB inh: inactive

What do the screens show for `Cc1ccccc1N=Nc1ccc(O)c2ncccc12`?
CHOP inh: 106

How did COc1ccc(C(=O)NCC(=O)N2CCN(c3ccc(F)cc3)CC2)cc1 do in these assays?
Jurkat NFkB inh: inactive; CHOP UPR activ: inactive; XBP1 UPR activ: inactive; 697 NFkB inh: inactive

What do the screens show for `O=C(N/N=C/C(Br)=C\c1ccccc1)c1cccs1`?
Jurkat NFkB inh: inactive; CHOP UPR activ: inactive; CHOP inh: inactive; XBP1 UPR activ: inactive; 697 NFkB inh: inactive

Results for O=S(=O)(c1ccccc1)N1CCN=C1SCc1ccc(Cl)c(Cl)c1 ?
Jurkat NFkB inh: inactive; CHOP UPR activ: inactive; CHOP inh: 72; XBP1 UPR activ: inactive; 697 NFkB inh: inactive

How did COc1ccc(N=Cc2c(O)ccc3ccccc23)cc1 do in these assays?
Jurkat NFkB inh: inactive; CHOP UPR activ: inactive; CHOP inh: 80; XBP1 UPR activ: inactive; 697 NFkB inh: inactive

What do the screens show for `C/C(=N\NC(=O)CNC(=O)C(c1ccccc1)c1ccccc1)c1ccccc1`?
Jurkat NFkB inh: inactive; CHOP UPR activ: inactive; CHOP inh: inactive; XBP1 UPR activ: inactive; 697 NFkB inh: inactive

Results for Cc1ccc(NC(=O)CSc2ncccn2)cc1F ?
Jurkat NFkB inh: inactive; CHOP UPR activ: inactive; CHOP inh: inactive; XBP1 UPR activ: inactive; 697 NFkB inh: inactive

What do the screens show for `CCNc1nc(SCC(=O)Nc2ccc(Cl)c(Cl)c2)nc(N(C)C)n1`?
Jurkat NFkB inh: inactive; CHOP UPR activ: inactive; CHOP inh: 79; XBP1 UPR activ: inactive; 697 NFkB inh: inactive

What do the screens show for `COc1ccc(N=Cc2c(O)n(-c3ccc(OC)cc3)c(=O)c3ccccc23)cc1`?
Jurkat NFkB inh: inactive; CHOP UPR activ: inactive; CHOP inh: 72; XBP1 UPR activ: inactive; 697 NFkB inh: inactive

How did Cc1noc(C)c1CSc1ccccc1C(=O)N(C)CC(=O)Nc1cccc(F)c1 do in these assays?
Jurkat NFkB inh: inactive; CHOP UPR activ: inactive; XBP1 UPR activ: inactive; 697 NFkB inh: inactive

Results for O=C(NCCN1CCN(c2ccccc2F)CC1)c1cccn2c(=O)c3ccccc3nc12 ?
Jurkat NFkB inh: inactive; CHOP UPR activ: inactive; CHOP inh: 76.1; XBP1 UPR activ: inactive; 697 NFkB inh: inactive

Results for O=C(NCC1CCCO1)C1CCCN1C(=O)Nc1ccc(Cl)cc1 (centres undefined) ?
Jurkat NFkB inh: inactive; CHOP UPR activ: inactive; CHOP inh: inactive; XBP1 UPR activ: inactive; 697 NFkB inh: inactive

What do the screens show for `Oc1ccc(/C=N/n2c3ccccc3c3ccccc32)cc1`?
Jurkat NFkB inh: inactive; CHOP UPR activ: inactive; CHOP inh: 91.0; XBP1 UPR activ: inactive; 697 NFkB inh: inactive

How did COc1ccc(-c2cc(C(=O)Nc3cc(C)nn3-c3ccccc3)no2)cc1 do in these assays?
Jurkat NFkB inh: inactive; CHOP UPR activ: inactive; CHOP inh: inactive; XBP1 UPR activ: inactive; 697 NFkB inh: inactive

How did CC(C)(C)C(=O)NC(=S)NNC(=O)c1ccc(Cl)cc1Cl do in these assays?
Jurkat NFkB inh: inactive; CHOP UPR activ: inactive; CHOP inh: 92.5; XBP1 UPR activ: inactive; 697 NFkB inh: inactive

Results for COc1nc(N/N=C/c2ccc(-c3cccc([N+](=O)[O-])c3)o2)nc(N2CCOCC2)n1 ?
CHOP inh: 71

What do the screens show for `O=C(/C=C/c1ccc(Br)cc1)c1ccc(NC(=O)c2ccco2)cc1`?
Jurkat NFkB inh: inactive; CHOP UPR activ: inactive; CHOP inh: inactive; XBP1 UPR activ: inactive; 697 NFkB inh: inactive

How did Cc1ccc(S(=O)(=O)N2C[C@@H]3[C@H]4CC[C@H](C4)[C@@H]3[C@@H](C)[C@@H]2C2CCCCC2=O)cc1 (some centres undefined) do in these assays?
CHOP UPR activ: inactive; XBP1 UPR activ: inactive; 697 NFkB inh: inactive

How did Cc1sc(NC(=O)Cn2[nH]c(=O)c3ccccc3c2=O)nc1-c1ccccc1 do in these assays?
Jurkat NFkB inh: inactive; CHOP UPR activ: inactive; CHOP inh: 88; XBP1 UPR activ: inactive; 697 NFkB inh: inactive

What do the screens show for `CC(C)c1ccccc1OCC(=O)NC1CCCc2ccccc21` (centres undefined)?
Jurkat NFkB inh: inactive; CHOP UPR activ: inactive; CHOP inh: 75; XBP1 UPR activ: inactive; 697 NFkB inh: inactive

What do the screens show for `Cc1ccc(-c2csc(NCCn3c(C)nc4cc(C(F)(F)F)ccc43)n2)cc1`?
Jurkat NFkB inh: inactive; CHOP UPR activ: inactive; XBP1 UPR activ: inactive; 697 NFkB inh: inactive

Results for Cc1[nH]n(-c2ccccc2)c(=S)c1C=Nc1ccc([N+](=O)[O-])cc1 ?
CHOP inh: 80

What do the screens show for `Cn1c(=O)c2c(O)c(C=NCc3ccccc3)c(=O)n(C)c2n(C)c1=O`?
Jurkat NFkB inh: inactive; CHOP UPR activ: inactive; CHOP inh: inactive; XBP1 UPR activ: inactive; 697 NFkB inh: inactive

What do the screens show for `O=C(CCCOc1ccc(Cl)cc1Cl)N/N=C/c1ccccc1O`?
Jurkat NFkB inh: inactive; CHOP UPR activ: inactive; CHOP inh: 85; XBP1 UPR activ: inactive; 697 NFkB inh: inactive

What do the screens show for `COCCN1CCN(c2cc(-c3ccccc3)nc3cc(-c4cccc(F)c4)nn23)CC1`?
Jurkat NFkB inh: inactive; CHOP UPR activ: inactive; CHOP inh: 80; XBP1 UPR activ: inactive; 697 NFkB inh: inactive

Results for O=C(c1nn2c(C(F)(F)F)cc(-c3ccco3)nc2c1Br)N1CCCc2ccccc21 ?
Jurkat NFkB inh: inactive; CHOP UPR activ: inactive; CHOP inh: inactive; XBP1 UPR activ: inactive; 697 NFkB inh: inactive

How did CCCc1cc(C(=O)N2CCCC(Cc3ccccc3C)(C(=O)OCC)C2)no1 (centres undefined) do in these assays?
Jurkat NFkB inh: inactive; CHOP UPR activ: inactive; XBP1 UPR activ: inactive; 697 NFkB inh: inactive

How did CC(OC(=O)c1cccc(-n2cnnn2)c1)C(=O)NC1(C#N)CCCCC1 (centres undefined) do in these assays?
Jurkat NFkB inh: inactive; CHOP UPR activ: inactive; XBP1 UPR activ: inactive; 697 NFkB inh: inactive

How did CC1CCc2nc(NC(=O)CN3CCN(c4ccccc4)CC3)sc2C1 (centres undefined) do in these assays?
Jurkat NFkB inh: inactive; CHOP UPR activ: inactive; CHOP inh: inactive; XBP1 UPR activ: inactive; 697 NFkB inh: inactive

How did O=C(Nc1cc(C(F)(F)F)ccc1Cl)C1CCN(c2nnc(-n3cccc3)s2)CC1 do in these assays?
CHOP inh: 83

Results for Cc1ccc(NC(=O)Nc2ccc([N+](=O)[O-])cc2)nc1 ?
Jurkat NFkB inh: inactive; CHOP UPR activ: inactive; CHOP inh: 70; XBP1 UPR activ: inactive; 697 NFkB inh: inactive

Compound activity (PubChem BioAssay)
